The list is not random: actives were taken first. Their share in the collection is about 3.5%.
MrgX1 allo act – human MrgX1 positive allosteric modulation, primary screen; 0.63% of 310,000 active; MrgX1-HEK293, Fluo-4 calcium flux, FDSS; hits give high values; B-score at 10 µM; Q96LB2;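 active = plate-corrected calcium response at least 3 library SD above typical, normal starting fluorescence, not activating the receptor alone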;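 also: compound read alongside a low EC10 to EC30 dose of BAM8-22 agonist; peak minus trough fluorescence over baseline measured at the second addition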
Target sequence (Q96LB2 whole entry, looked up): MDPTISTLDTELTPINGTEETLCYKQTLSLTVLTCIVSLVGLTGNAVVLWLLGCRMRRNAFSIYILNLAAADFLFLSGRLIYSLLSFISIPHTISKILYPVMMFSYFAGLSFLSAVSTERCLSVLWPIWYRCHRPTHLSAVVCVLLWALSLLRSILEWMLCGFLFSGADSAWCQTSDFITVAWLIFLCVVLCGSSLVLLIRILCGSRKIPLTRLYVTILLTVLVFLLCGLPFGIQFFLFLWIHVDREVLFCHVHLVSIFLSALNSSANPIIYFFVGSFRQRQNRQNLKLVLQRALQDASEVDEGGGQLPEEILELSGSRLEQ
RGS4 pot – RGS4 potentiation or activation. HEK293 M3R/inducible RGS4, carbachol calcium flux Fluo4; hits give low values. B-score at 10 µM. 0.92% of 310,000 active;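 active = B-score of the integrated calcium signal more than 4 SD below the library mean, with starting fluorescence not abnormally high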;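 also: negative B-score means reduced calcium response which marks RGS4 activation or potentiation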
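Detection: kinetic calcium fluorescence imaging with Fluo4-AM dye, 2 µM / Material: HEK293 cells with stable M3R and inducible RGS4 / Schedule: recording 10 s baseline at 1 Hz, 100 s post-agonist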
RGS4 block – inhibitors of human RGS4 | HEK293 M3R/RGS4 inducible, Fluo-4 calcium flux; hits give high values; triggered by carbachol at its EC20 | B-score at 10 µM | 0.45% of 310,000 active;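 active = B-score, a plate-corrected calcium signal, over three deviations above library mean, with baseline fluorescence within five deviations of library mean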;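 also: RGS4 expression induced by doxycycline in cells with stable M3 receptor; B-score is computed from the integrated fluorescence ratio over baseline after carbachol; higher B-score means a larger calcium signal and so more RGS4 inhibition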
Target sequence (P49798 whole entry, looked up): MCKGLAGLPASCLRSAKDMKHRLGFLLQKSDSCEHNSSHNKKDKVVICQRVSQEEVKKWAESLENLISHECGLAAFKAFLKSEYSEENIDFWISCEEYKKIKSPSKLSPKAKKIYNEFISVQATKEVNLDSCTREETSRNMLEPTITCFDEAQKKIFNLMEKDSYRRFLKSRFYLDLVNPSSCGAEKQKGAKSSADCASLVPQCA
MrgX1 ag – agonists of human MrgX1 receptor. 0.44% of 310,000 active. B-score at 10 µM. AID 588627. MrgX1-HEK293 cells, Fluo-4 calcium fluorescence, agonist mode; hits give high values. Q96LB2;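 active = calcium response B-score plate-corrected fluorescence ratio at least 3 library SD, with starting fluorescence B-score inside 5 SD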
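System – MrgX1-expressing HEK293 cells · Incubation – cells plated overnight, dye loaded 0.5 h 37 °C, 0.5 h room temperature · Technique – kinetic Fluo-4 NW fluorescence of intracellular calcium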
MrgX1 antagonist – antagonists of human MrgX1 receptor | 1.3% of 310,000 active | B-score at 10 µM | Q96LB2 | MRGX1-HEK293 calcium flux, Fluo-4, BAM8-22 antagonism; hits give low values;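 active = calcium-response B-score plate-corrected more than 3 library SD below zero, starting fluorescence within 5 deviations, no agonist response on first addition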;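 also: peak minus trough fluorescence over baseline after final BAM8-22 challenge near maximal dose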
RGS4 block valid – RGS4 inhibitor validation; shares compounds with RGS4 block; HEK293 M3R/RGS4, carbachol calcium Fluo-4 fluorescence; carbachol added at its EC20; 0 = buffer wells, 100 = carbachol control; calcium response, % at 10 µM; 65% of 1,700 active; AID 492999;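 active = duplicate-averaged calcium response above the buffer-only control mean plus 5 SD of those controls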;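 also: integrated fluorescence ratio F max minus min over baseline F0; higher response in RGS4-induced cells means RGS4 inhibition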
M3R Ca ctr – checks RGS4 inhibitor effects in non-induced HEK293 M3R cells; shares compounds with RGS4 block; carbachol calcium Fluo-4; submaximal (EC20) carbachol stimulus; buffer wells 0%, carbachol control wells 100%; activity (percent), % at 10 µM; 20% of 1,900 active; AID 493000; call rule not given here;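 also: RGS4 induction absent so cells express M3R without RGS4; higher means more calcium signal and flags a non-specific hit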
RGS4 inh ctr2 – second RGS4 inhibitor counter-screen in uninduced cells lacking carbachol; HEK293 M3R/RGS4 non-induced, Fluo-4 calcium, no carbachol; normalised: buffer wells 0%, carbachol wells 100%; calcium response (agonist-mode artifact), % at 10 µM; shares compounds with RGS4 block; 22% of 1,900 active;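 active = duplicate-averaged calcium rise in uninduced cells above buffer wells' mean plus 5 SD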
* = called active by the depositor; i = inactive; / = no result shown.

SMILES	MrgX1 allo act	RGS4 pot	RGS4 block	MrgX1 ag	MrgX1 antagonist	RGS4 block valid	M3R Ca ctr	RGS4 inh ctr2
O=C(CCN1CCN(c2ccccc2)CC1)c1ccc(Cl)cc1	i	i	23.9*	i	i	i	35.0%*	19.5%*
O=[N+]([O-])/C=C/c1cn(Cc2ccc(Cl)cc2)c2ccccc12	i	i	8.58*	i	i	24.5%*	i	76.5%*
CCc1cccc2c(C(=O)CN3C(=O)NC(C)(c4cccc5ccccc45)C3=O)c[nH]c12 (stereo not drawn)	i	i	10.9*	i	i	i	i	i
CCn1cc(C(=O)NC2CC(C)(C)Cc3c2cnn3-c2cccc(F)c2)cn1 (stereo not drawn)	i	i	i	i	i	/	/	/
N#C/C(=C\c1ccc(F)cc1)c1nc(-c2ccco2)cs1	i	i	i	i	i	/	/	/
O=C1C=CC(=O)N1c1ccc(O)cc1	i	i	13.6*	i	i	75.0%*	72.0%*	14.0%*
CCCCC1=CC2=C(c3ccco3)C(=O)C(C)(OC(=O)c3ccc(OC)cc3)C(=O)C2=CN1Cc1ccco1 (stereo not drawn)	i	i	i	i	-4.63*	i	i	i
N#C/C(=C\c1cc([N+](=O)[O-])ccc1Cl)C(N)=O	i	i	5.84*	i	i	12.5%*	i	8.5%*
CCOP(=O)(OCC)/C(C#N)=C/c1ccc([N+](=O)[O-])cc1	i	i	7.36*	i	i	13.5%*	i	i
Nc1c(C(=O)Nc2cccc(Cl)c2Cl)sc2nc(-c3cccnc3)ccc12	i	i	i	i	i	/	/	/
CCOC(=O)[C@H]1[C@H]2COc3cc(OC)ccc3[C@@H]2N2C(=O)N(c3cccc(Cl)c3)C(=O)[C@@]12C	i	i	i	i	i	i	i	i
CCc1ccc(CN2CCC(Oc3ccc(C(=O)N4CCCC4)cc3)CC2)cc1	i	i	i	i	i	/	/	/
O=C(CC(=O)c1ccccc1)Nc1cc([N+](=O)[O-])ccc1Cl	i	i	i	i	i	/	/	/
Cc1nn(Cc2c(F)c(F)c(F)c(F)c2F)c(C)c1NC(=O)c1nn(C)cc1[N+](=O)[O-]	i	i	i	i	i	/	/	/
CCN(C(=O)Cc1c(C(=O)O)n(C)c2ccccc12)c1cc(OC)ccc1OC	i	i	i	i	i	/	/	/
O=C(CC(=O)c1ccccc1O)c1cccc(F)c1	i	i	i	i	i	/	/	/
Cc1[nH]nc(-c2ccc(O)cc2O)c1-c1nc2ccccc2s1	i	i	7.57*	i	i	21.0%*	i	25.5%*
COc1cccc(/C=N/Nc2ncnc(Cl)c2N)c1O	i	i	i	i	i	/	/	/
O=C(O)C1CCCCC1C(=O)NCc1ccccc1 (stereo not drawn)	i	i	i	i	i	/	/	/
O=C(COC(=O)/C=C/c1cccs1)Nc1nc(-c2cccc(Br)c2)cs1	i	i	i	i	i	i	i	12.0%*
CCOc1cc(/C=N/NC(=O)c2cc(-c3cccc(OC)c3)nc3ccccc23)ccc1O	i	i	i	i	i	/	/	/
Nc1sc(-c2ccccc2)cc1C(=O)N/N=C/c1ccc(Cl)cc1	i	i	4.73*	i	i	14.5%*	28.5%*	i
Nc1ccc(C(=O)Nc2ccco2)cc1	i	i	i	i	i	/	/	/
COc1cccc(CN(C)C(=O)c2cc(S(=O)(=O)N3CCN(c4ccccc4)CC3)ccc2Cl)c1	i	i	i	i	i	/	/	/
CN1CCc2c(n(CC(O)CN(CCO)CCO)c3ccccc23)C1=O (stereo not drawn)	i	i	i	i	i	/	/	/
SMILES	MrgX1 allo act	RGS4 pot	RGS4 block	MrgX1 ag	MrgX1 antagonist	RGS4 block valid	M3R Ca ctr	RGS4 inh ctr2
CCOC(=O)c1c(-c2ccccc2)nc2cc(C)ccn12	i	i	i	i	i	/	/	/
Cc1cc(C)c2nc(N3CCC(C(=O)NCCCN4CCCC4=O)CC3)sc2c1	i	i	i	i	i	/	/	/
Cc1c(CCOC(=O)c2cc([N+](=O)[O-])cc([N+](=O)[O-])c2)sc[n+]1CC(=O)c1ccccc1	i	i	i	i	i	/	/	/
Cc1c(N2C(=O)CSC2c2ccc([N+](=O)[O-])cc2)c(=O)n(-c2ccccc2)n1C (stereo not drawn)	i	i	i	i	i	/	/	/
Cn1c2ccccc2c2cc(/C=N/NC(=O)c3cc(O)cc(O)c3)ccc21	i	-7.2*	i	i	i	i	i	i
COC(=O)c1ccc(Cn2cc(/C=C\[N+](=O)[O-])c3ccccc32)o1	i	i	5.38*	i	i	67.0%*	48.0%*	40.0%*
COc1ccc(/C=N/n2cc(-c3ccc(OC)cc3)nc2N)cc1	i	i	37.4*	i	i	24.0%*	i	i
O=C(c1ccco1)N1CCCN(Cc2cn[nH]c2-c2ccc(-c3ccccc3)cc2)CC1	i	i	4.94*	i	i	10.5%*	i	i
COc1ccc(S(=O)(=O)Nc2ccc(O)c3ccccc23)cc1	i	i	6.84*	i	i	10.5%*	i	i
Nc1nnc(-c2cccc([N+](=O)[O-])c2)o1	i	i	i	i	i	/	/	/
Cc1cc(Br)cc2c1N(C)C(=O)C2(c1ccc(O)cc1)c1ccc(O)cc1	i	i	27.1*	i	i	75.5%*	43.0%*	i
C=CCNc1nnc(SC2CC(=O)N(c3ccc(OC)cc3)C2=O)s1 (stereo not drawn)	i	i	5.66*	i	i	9.0%*	i	i
Cc1cc(C)nc(/N=C(\N)Nc2ccc(S(N)(=O)=O)cc2)n1	i	i	i	i	i	/	/	/
Cc1nc(NC(=O)CSc2nc3cccnc3n2C2CCCCC2)sc1C	i	i	i	i	i	/	i	i
Cc1ccc(C(=O)c2ccccc2C(=O)Nc2ccccc2)cc1	i	i	i	i	i	/	/	/
CCN(CC)CCN(Cc1cc2cc(C)cc(C)c2[nH]c1=O)C(=S)NCc1ccco1	i	i	i	i	i	/	/	/
COC(=O)c1ccc(COc2ccccc2/C=C(\C#N)C(=O)Nc2ccc(C)cc2)cc1	i	i	i	i	i	i	i	i
O=C(NCc1ccco1)c1nc2c(nnn2Cc2cccc(Cl)c2)c(=O)[nH]1	i	i	7.95*	i	i	21.5%*	i	i

Bioassay records: PubChem BioAssay, Johns Hopkins Ion Channel Center
